Where a name gives a salt, the structure may show the parent alone. The source made the active and inactive calls. The calls are words filed in the database; no cut-off is given here.
What was measured:
D(2) dopamine receptor [1] = target: T1, D(2) dopamine receptor (Homo sapiens, UniProt P14416); assay: Displacement of [3H]spiperone from low-affinity state of human dopamine D2L receptor transfected in HEK293 cells after 2 hrs by scintillation counting analysis; assay type: cell-based
D(4) dopamine receptor = target: T2, D(4) dopamine receptor (Homo sapiens, UniProt P21917); assay: Displacement of [3H]spiperone from human dopamine D4 receptor transfected in HEK293 cells after 2 hrs by scintillation counting analysis; assay type: cell-based
T2 sequence (P21917 whole entry): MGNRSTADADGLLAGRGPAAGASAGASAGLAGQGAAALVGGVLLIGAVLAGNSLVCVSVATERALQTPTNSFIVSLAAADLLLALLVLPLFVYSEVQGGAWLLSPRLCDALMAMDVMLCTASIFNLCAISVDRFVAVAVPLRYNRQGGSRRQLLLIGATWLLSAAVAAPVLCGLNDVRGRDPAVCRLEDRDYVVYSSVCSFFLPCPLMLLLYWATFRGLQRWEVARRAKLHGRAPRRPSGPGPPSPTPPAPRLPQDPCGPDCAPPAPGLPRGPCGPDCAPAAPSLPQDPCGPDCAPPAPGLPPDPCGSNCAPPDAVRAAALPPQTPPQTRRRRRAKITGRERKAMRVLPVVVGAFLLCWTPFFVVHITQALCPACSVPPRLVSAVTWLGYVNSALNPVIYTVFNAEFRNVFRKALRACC

D(2) dopamine receptor [2] = target: T1, D(2) dopamine receptor; assay: Displacement of [3H]spiperone from low-affinity state of human dopamine D2S receptor transfected in HEK293 cells after 2 hrs by scintillation counting analysis; assay type: cell-based
Homo sapiens = species: Homo sapiens; assay: Selectivity ratio of Ki for human dopamine D1-like receptor to Ki for human dopamine D2-like receptor
D(1B) dopamine receptor = D(1B) dopamine receptor (Homo sapiens, UniProt P21918); assay: Displacement of [3H]SCH23390 from human dopamine D5 receptor transfected in HEK293 cells after 2 hrs by scintillation counting analysis; assay type: cell-based
Chain of D(1B) dopamine receptor (P21918 whole entry): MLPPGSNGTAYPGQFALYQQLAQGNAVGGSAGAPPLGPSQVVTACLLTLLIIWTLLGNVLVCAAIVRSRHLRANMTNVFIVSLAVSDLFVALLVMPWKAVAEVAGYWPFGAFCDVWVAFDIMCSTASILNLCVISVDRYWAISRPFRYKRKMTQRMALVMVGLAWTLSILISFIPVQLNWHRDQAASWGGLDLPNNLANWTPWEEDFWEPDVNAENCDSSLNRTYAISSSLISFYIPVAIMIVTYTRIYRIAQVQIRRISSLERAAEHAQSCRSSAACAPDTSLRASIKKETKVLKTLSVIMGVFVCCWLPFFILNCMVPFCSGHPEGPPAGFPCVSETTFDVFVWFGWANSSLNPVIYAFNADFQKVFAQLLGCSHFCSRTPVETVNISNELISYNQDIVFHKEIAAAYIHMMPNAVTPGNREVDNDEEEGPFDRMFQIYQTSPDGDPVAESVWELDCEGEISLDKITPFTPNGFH

D(3) dopamine receptor = D(3) dopamine receptor (Homo sapiens, UniProt P35462); assay: Displacement of [3H]spiperone from human dopamine D3 receptor transfected in HEK293 cells after 2 hrs by scintillation counting analysis; assay type: cell-based
Chain of D(3) dopamine receptor (P35462 whole entry): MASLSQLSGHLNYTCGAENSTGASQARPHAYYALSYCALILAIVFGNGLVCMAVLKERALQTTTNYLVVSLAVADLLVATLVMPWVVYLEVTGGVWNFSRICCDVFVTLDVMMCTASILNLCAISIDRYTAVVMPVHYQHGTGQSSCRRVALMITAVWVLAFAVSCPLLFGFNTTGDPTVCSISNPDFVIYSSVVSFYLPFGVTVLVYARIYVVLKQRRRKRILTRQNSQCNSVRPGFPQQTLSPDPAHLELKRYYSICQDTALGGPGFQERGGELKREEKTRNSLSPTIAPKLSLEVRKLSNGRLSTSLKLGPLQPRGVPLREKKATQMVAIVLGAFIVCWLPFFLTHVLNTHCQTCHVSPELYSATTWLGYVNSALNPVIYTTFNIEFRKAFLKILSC

D(2) dopamine receptor [3] = target: T1, D(2) dopamine receptor; assay: Displacement of [3H]spiperone from high-affinity state of human dopamine D2L receptor transfected in HEK293 cells after 2 hrs by scintillation counting analysis; assay type: cell-based
D(1A) dopamine receptor = D(1A) dopamine receptor (Homo sapiens, UniProt P21728); assay: Displacement of [3H]SCH23390 from human dopamine D1 receptor transfected in HEK293 cells after 2 hrs by scintillation counting analysis; assay type: cell-based
Chain of D(1A) dopamine receptor (P21728 whole entry): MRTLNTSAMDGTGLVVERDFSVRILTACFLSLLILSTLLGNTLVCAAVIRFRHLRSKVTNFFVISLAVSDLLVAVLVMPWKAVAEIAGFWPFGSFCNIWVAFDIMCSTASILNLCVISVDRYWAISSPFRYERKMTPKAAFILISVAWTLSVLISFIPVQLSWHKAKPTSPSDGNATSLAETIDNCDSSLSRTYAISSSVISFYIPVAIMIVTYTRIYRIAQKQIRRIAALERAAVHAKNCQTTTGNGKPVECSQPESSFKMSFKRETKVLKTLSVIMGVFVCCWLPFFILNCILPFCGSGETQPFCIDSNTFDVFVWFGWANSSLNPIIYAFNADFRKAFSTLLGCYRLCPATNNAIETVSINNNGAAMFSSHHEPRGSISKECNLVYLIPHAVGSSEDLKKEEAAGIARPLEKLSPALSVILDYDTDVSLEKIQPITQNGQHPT

D(2) dopamine receptor [4] = target: T1, D(2) dopamine receptor; assay: Agonist activity at human dopamine D2L receptor expressed in HEK293 cells assessed as inhibition of forskolin-induced cAMP accumulation after 30 mins by LANCE assay; assay type: functional, cell-based
D(2) dopamine receptor [5] = target: D(2) dopamine receptor (Rattus norvegicus, UniProt P61169); assay: Displacement of dopamine/[3-H]domperidone from high-affinity state of rat D2L receptor
Chain of D(2) dopamine receptor (Rattus norvegicus, UniProt P61169) (P61169 whole entry): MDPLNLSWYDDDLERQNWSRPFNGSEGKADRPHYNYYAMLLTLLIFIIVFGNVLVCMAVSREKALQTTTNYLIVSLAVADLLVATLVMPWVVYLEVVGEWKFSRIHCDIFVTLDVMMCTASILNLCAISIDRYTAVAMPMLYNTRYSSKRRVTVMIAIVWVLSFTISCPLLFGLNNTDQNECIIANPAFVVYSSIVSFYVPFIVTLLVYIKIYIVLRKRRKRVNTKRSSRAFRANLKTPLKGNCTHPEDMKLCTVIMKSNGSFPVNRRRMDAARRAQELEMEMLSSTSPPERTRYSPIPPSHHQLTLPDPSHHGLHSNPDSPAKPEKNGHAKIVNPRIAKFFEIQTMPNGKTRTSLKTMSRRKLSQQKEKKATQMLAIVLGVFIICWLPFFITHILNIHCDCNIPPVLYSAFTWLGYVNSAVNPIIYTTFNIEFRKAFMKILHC

Nucleic Acid [6] = assay: Ratio of drug level from striatum to cerebellum of Sprague-Dawley rat at […] after 35 mins by autoradiographic analysis in presence of dopamine D2/3 receptor antagonist raclopride; assay type: nucleic-acid assay
Nucleic Acid [7] = assay: Ratio of drug level from striatum to cortex of Sprague-Dawley rat at 4.5 +/- 3.6 nM after 35 mins by autoradiographic analysis in presence of dopamine D2/3 receptor antagonist raclopride
Procedure, shortened: (§1)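 Rat brain slice autoradiography with 10 μM raclopride co-incubated to define nonspecific binding. Slices were preincubated 15 min at rt in Tris buffer (5 mM KCl, 2 mM CaCl2, 2 mM MgCl2, 120 mM NaCl, pH 7.4). They were then exposed 35 min at 37 °C to radioligand at about 5 nM, washed ice-cold, and imaged on phosphor screens for 6–10 h with striatal and reference-region ROIs.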

Nucleic Acid [8] = assay: Ratio of drug level from striatum to cortex of Sprague-Dawley rat at […] after 35 mins by autoradiographic analysis in presence of dopamine D2/3 receptor antagonist raclopride
[9] = Lipophilicity, log D of the compound; assay type: physicochemical; conditions: octanol/water
Procedure, shortened: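 Shake-flask LogD of the [18F]-labelled tracer. Activity left on the HLB cartridge was eluted with n-octanol. The eluate was vortexed 5 min at rt with an equal volume of 1 M phosphate buffer, pH 7.4, then centrifuged at 17 000g for 10 min. Organic and aqueous aliquots were gamma-counted and corrected for intact-tracer fraction by radio-TLC. Each run was in duplicate, and the mean was taken from ≥2 independent experiments.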

Nucleic Acid [10] = assay: Ratio of drug level from striatum to cortex of Sprague-Dawley rat at 4.5 +/- 3.6 nM after 35 mins by autoradiographic analysis; assay type: ADME, tissue-based
Procedure, shortened: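 In vitro autoradiography on rat brain slices. Slices were preincubated 15 min at rt in 50 mM Tris-HCl, 5 mM KCl, 2 mM CaCl2, 2 mM MgCl2, 120 mM NaCl, pH 7.4. They were then incubated 35 min at 37 °C with radioligand at about 5 nM, washed in ice-cold buffer and dipped in water. Phosphor screens were exposed 6–10 h, with manual striatal and reference-region ROIs. Values are mean SD over slides from n experiments.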

Nucleic Acid [11] = assay: Ratio of drug level from striatum to cortex of Sprague-Dawley rat at […] after 35 mins by autoradiographic analysis; assay type: ADME, tissue-based
Nucleic Acid [12] = assay: Ratio of drug level from striatum to cerebellum of Sprague-Dawley rat at 4.5 +/- 3.6 nM after 35 mins by autoradiographic analysis in presence of dopamine D2/3 receptor antagonist raclopride; assay type: nucleic-acid assay; procedure, shortened: as §1
Nucleic Acid [13] = assay: Ratio of drug level from striatum to cortex of Sprague-Dawley rat at […] after 35 mins by autoradiographic analysis in presence of GTP; assay type: ADME, tissue-based
Nucleic Acid [14] = assay: Ratio of drug level from striatum to cerebellum of Sprague-Dawley rat at […] after 35 mins by autoradiographic analysis in presence of GTP; assay type: ADME, nucleic-acid assay
Nucleic Acid [15] = assay: Ratio of drug level from striatum to cerebellum of Sprague-Dawley rat at […] after 35 mins by autoradiographic analysis; assay type: ADME, nucleic-acid assay
Nucleic Acid [16] = assay: Ratio of drug level from striatum to cortex of Sprague-Dawley rat at 5.8 +/- […] after 35 mins by autoradiographic analysis in presence of dopamine D2/3 receptor antagonist raclopride; conditions: in vitro
Nucleic Acid [17] = assay: Ratio of drug level from striatum to cortex of Sprague-Dawley rat at 5.8 +/- […] after 35 mins by autoradiographic analysis; assay type: ADME, tissue-based; conditions: in vitro
Nucleic Acid [18] = assay: Ratio of drug level from striatum to cerebellum of Sprague-Dawley rat at 5.8 +/- […] after 35 mins by autoradiographic analysis; assay type: ADME, nucleic-acid assay; conditions: in vitro
Nucleic Acid [19] = assay: Ratio of drug level from striatum to cerebellum of Sprague-Dawley rat at 5.8 +/- […] after 35 mins by autoradiographic analysis in presence of GTP; assay type: ADME, nucleic-acid assay; conditions: in vitro
Nucleic Acid [20] = assay: Ratio of drug level from striatum to cortex of Sprague-Dawley rat at 5.8 +/- […] after 35 mins by autoradiographic analysis in presence of GTP; assay type: ADME, tissue-based; conditions: in vitro
Nucleic Acid [21] = assay: Ratio of drug level from striatum to cerebellum of Sprague-Dawley rat at 5.8 +/- […] after 35 mins by autoradiographic analysis in presence of dopamine D2/3 receptor antagonist raclopride; assay type: nucleic-acid assay; conditions: in vitro

T1 sequence (P14416 whole entry): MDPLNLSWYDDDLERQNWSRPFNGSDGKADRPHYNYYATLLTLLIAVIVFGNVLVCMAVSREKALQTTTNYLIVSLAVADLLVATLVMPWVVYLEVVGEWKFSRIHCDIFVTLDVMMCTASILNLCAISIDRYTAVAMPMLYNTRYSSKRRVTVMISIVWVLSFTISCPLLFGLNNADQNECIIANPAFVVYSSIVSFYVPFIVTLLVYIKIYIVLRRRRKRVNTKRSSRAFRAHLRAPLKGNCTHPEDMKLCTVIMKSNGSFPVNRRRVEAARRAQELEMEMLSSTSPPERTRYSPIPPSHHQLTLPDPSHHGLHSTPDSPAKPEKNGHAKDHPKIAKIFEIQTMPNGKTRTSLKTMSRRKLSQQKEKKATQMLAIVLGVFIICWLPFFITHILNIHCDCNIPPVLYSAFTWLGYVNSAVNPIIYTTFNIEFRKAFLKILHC

Structure (SMILES) | Ki (D(4) dopamine receptor; read-out: Ki) [nM] | Ratio Ki (Homo sapiens) | Ki (D(1B) dopamine receptor; read-out: Ki) [nM] | Ki (D(1B) dopamine receptor; read-out: pKi (converted)) [nM] | Ki (D(3) dopamine receptor; read-out: Ki) [nM] | Ki (D(1A) dopamine receptor; read-out: Ki) [nM] | Ki (D(2) dopamine receptor [1]; read-out: Ki) [nM] | Ki (D(2) dopamine receptor [1]; read-out: pKi (converted)) [nM] | Ki (D(2) dopamine receptor [2]; read-out: Ki) [nM] | EC50 (D(2) dopamine receptor [4]) [nM] | Ki (D(3) dopamine receptor; read-out: pKi (converted)) [nM] | Ki (D(1A) dopamine receptor; read-out: pKi (converted)) [nM] | also measured
Oc1ccc2c(c1)O[C@@H](CNCc1ccccc1OCCCCF)CC2 | – | > 100 | – | – | 33 | 1160 | 156 | 145 | 452 | – | – | – | –
Oc1ccc2c(c1)O[C@@H](CNCc1ccccc1)CC2 | – | – | 3830 | 3720 | – | 7250 | – | – | – | – | – | – | –
CCCCCCNC[C@H]1CCc2ccc(O)cc2O1 | 5.7 | – | 27700 | 2750 | 547 | 10900 | – | – | – | 0.0501 | 19.1 | 10500 | Ki (D(4) dopamine receptor; read-out: pKi (converted)): 5.01 nM
CCCN1CCO[C@@H]2c3cc(O)ccc3CC[C@H]21 [NAXAGOLIDE HYDROCHLORIDE] | – | – | – | – | – | – | – | – | – | – | – | – | Ki (D(2) dopamine receptor [5]): 0.6 nM
Oc1ccc2c(c1)O[C@@H](CNCc1ccc(OCCCCF)cc1)CC2 | 32.1 | > 100 | 2890 | 2450 | 12.1 | 6910 | 80.5 | 61.7 | 92.7 | 0.398 | – | 6610 | Ki (D(2) dopamine receptor [2]; read-out: pKi (converted)): 91.2 nM; Ki (D(2) dopamine receptor [3]; read-out: Ki): 5.6 nM
Oc1ccc2c(c1)O[C@@H](CNCc1cccc(I)c1)CC2 | 0.97 | > 100 | 4640 | 4570 | 7.87 | 4290 | 72.9 | 33.9 | 30.8 | 0.0316 | 2.88 | 3890 | Ki (D(2) dopamine receptor [2]; read-out: pKi (converted)): 28.8 nM; Ki (D(2) dopamine receptor [3]; read-out: Ki): 2.06 nM; Ki (D(2) dopamine receptor [3]; read-out: pKi (converted)): 1.02 nM
Oc1ccc2c(c1)O[C@@H](CNCc1ccc(OCCCC[18F])cc1)CC2 | – | – | – | – | – | – | – | – | – | – | – | – | Ratio (Nucleic Acid [6]): 1.1; Ratio (Nucleic Acid [7]): 1.05; Ratio (Nucleic Acid [8]): 1.03; logD [9]: 2.45; Ratio (Nucleic Acid [10]): 1.16; Ratio (Nucleic Acid [11]): 1.68; Ratio (Nucleic Acid [12]): 1.04; Ratio (Nucleic Acid [13]): 1.13; Ratio (Nucleic Acid [14]): 1.2; Ratio (Nucleic Acid [15]): 1.85
Oc1ccc2c(c1)O[C@@H](CNCc1ccc(I)cc1)CC2 | 1.59 | – | – | 3550 | 13.9 | 8670 | – | – | – | – | 5.62 | 8130 | Ki (D(4) dopamine receptor; read-out: pKi (converted)): 1.55 nM
Oc1ccc2c(c1)O[C@@H](CNCc1ccccc1I)CC2 | – | > 100 | – | – | 1.79 | 436 | 51.2 | 29.5 | 166 | – | 1.66 | 417 | Ki (D(2) dopamine receptor [2]; read-out: pKi (converted)): 83.2 nM; Ki (D(2) dopamine receptor [3]; read-out: Ki): 0.68 nM; Ki (D(2) dopamine receptor [3]; read-out: pKi (converted)): 0.162 nM
Oc1ccc2c(c1)O[C@@H](CNCCN1CCN(c3ccc(OCC[18F])cc3)CC1)CC2 | – | – | – | – | – | – | – | – | – | – | – | – | Ratio (Nucleic Acid [16]): 1.2; Ratio (Nucleic Acid [17]): 1.9; logD [9]: 1.48; Ratio (Nucleic Acid [18]): 2.64; Ratio (Nucleic Acid [19]): 1.67; Ratio (Nucleic Acid [20]): 1.48; Ratio (Nucleic Acid [21]): 1.65

Continued, in another order:

Ki (D(4) dopamine receptor; read-out: Ki) [nM] | Ratio Ki (Homo sapiens) | Ki (D(1B) dopamine receptor; read-out: Ki) [nM] | Ki (D(1B) dopamine receptor; read-out: pKi (converted)) [nM] | Ki (D(3) dopamine receptor; read-out: Ki) [nM] | Ki (D(1A) dopamine receptor; read-out: Ki) [nM] | Ki (D(2) dopamine receptor [1]; read-out: Ki) [nM] | Ki (D(2) dopamine receptor [1]; read-out: pKi (converted)) [nM] | Ki (D(2) dopamine receptor [2]; read-out: Ki) [nM] | EC50 (D(2) dopamine receptor [4]) [nM] | Ki (D(3) dopamine receptor; read-out: pKi (converted)) [nM] | Ki (D(1A) dopamine receptor; read-out: pKi (converted)) [nM] | Structure (SMILES) | also measured
14.3 | > 100 | 17800 | 17400 | 24.2 | 46500 | – | – | – | – | – | – | Oc1ccc2c(c1)O[C@@H](CN1CCN(c3ccc(I)cc3)CC1)CC2 | inhibition (D(2) dopamine receptor [1]): inactive; inhibition (D(2) dopamine receptor [2]): inactive; inhibition (D(2) dopamine receptor [3]): inactive
9.7 | > 100 | 3480 | – | 23 | 3960 | 80.5 | 66.1 | 131 | 1.58 | 21.9 | 3890 | Oc1ccc2c(c1)O[C@@H](CNCCN1CCN(c3ccc(I)cc3)CC1)CC2 | –
131 | > 100 | 19700 | – | 39.4 | – | – | – | – | – | 37.2 | – | Oc1ccc2c(c1)O[C@@H](CN1CCN(c3ccc(OCCF)cc3)CC1)CC2 | inhibition (D(2) dopamine receptor [1]): inactive; Ki (D(4) dopamine receptor; read-out: pKi (converted)): 47.9 nM; inhibition (D(2) dopamine receptor [2]): inactive; inhibition (D(2) dopamine receptor [3]): inactive; inhibition (D(1A) dopamine receptor): inactive
27.7 | > 100 | 9700 | – | 10 | – | 235 | 219 | 252 | 0.158 | 8.71 | – | Oc1ccc2c(c1)O[C@@H](CNCCN1CCN(c3ccc(OCCF)cc3)CC1)CC2 | Ki (D(4) dopamine receptor; read-out: pKi (converted)): 22.9 nM; Ki (D(2) dopamine receptor [2]; read-out: pKi (converted)): 234 nM; Ki (D(2) dopamine receptor [3]; read-out: Ki): 6.67 nM; Ki (D(2) dopamine receptor [3]; read-out: pKi (converted)): 5.01 nM; inhibition (D(1A) dopamine receptor): inactive
